ChEMBL document CHEMBL2086325, “Suppression of autoimmune arthritis by Celastrus-derived Celastrol through modulation of pro-inflammatory chemokines” (Bioorg Med Chem, 2012)
Activity calls are given as the source filed them. The rule behind the calls is not given here.

Tests used:
[1] = system: Rattus norvegicus; assay: Antiarthritic effect in Lewis rat adjuvant-induced arthritis model spleen adherent cells restimulated with sonicated Mtb post isolation assessed as reduction in TNFalpha production at 200 ug, ip starting from arthritis onset and continued uninterrupted until study end by cytokine multiplex assay; assay type: functional, organism-based
Outline: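 Mtb-immunized male Lewis rats were dosed 200 μg/rat i.p. daily from arthritis onset (vehicle: 1.2% DMSO/PBS). Spleen adherent cells were prepared on d 18, plated at 1.5 × 10^6/well in 2% FBS medium and restimulated with sonicated Mtb (10 μg/ml) for 24 h. Supernatant chemokines and cytokines were measured by Luminex multiplex. Mean ± SD of triplicates from 4–5 rats.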

[2] = Increase in CCR1 protein surface expression in sonicated Mtb-stimulated spleen adherent cells isolated Inhibition of cell migration of RANTES-stimulated spleen adherent cells isolated from Lewis rat adjuvant-induced arthritis model at 0. 3 uM by Transwell cell migration assay; assay type: functional
Outline: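 Transwell assay with 8-μm polycarbonate inserts. Spleen adherent cells (1 × 10^6) from arthritic rats were placed in the upper chamber; the lower chamber held serum-free RPMI with RANTES (50 ng/ml) ± compound (0.1, 0.3 μM). Cells migrated 24 h at 37 °C, 5% CO2. Lower-surface cells were fixed in 4% formaldehyde, DAPI-stained, imaged at 10× and counted by image analysis. RANTES alone was set as 100%.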

[3] = species on record: Rattus norvegicus; assay: Antiarthritic effect in IL-1beta-stimulatedspleen adherent cells isolated from Lewis rat adjuvant-induced arthritis model assessed as reduction in TNFalpha production pre-incubated with compound for 30 mins before stimulation with IL-1beta for 48 hrs by multiplex assay; assay type: functional, tissue-based; conditions: Spleen
[4] = system: Rattus norvegicus; assay: (§1) Antiarthritic effect in Lewis rat adjuvant-induced arthritis model synovial infiltrating cells restimulated with sonicated Mtb post isolation assessed as reduction in GRO/KC production at 200 ug, ip starting from arthritis onset and continued uninterrupted until study end by cytokine multiplex assay; assay type: functional, organism-based
Outline: (§2)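 Male Lewis rats were immunized s.c. with heat-killed Mtb H37Ra (1.5 mg/rat) in mineral oil. From arthritis onset they received 200 μg/rat i.p. daily (DMSO stock diluted in PBS); controls got 1.2% DMSO in PBS. On d 18, draining lymph node or synovial-infiltrating cells were cultured at 1.5 × 10^6/well in 2% FBS medium ± sonicated Mtb (10 μg/ml) for 24 h. Supernatants were analysed by multiplex.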

[5] = system: Rattus norvegicus; assay: Antiarthritic effect in Lewis rat adjuvant-induced arthritis model lymph node cells restimulated with sonicated Mtb post isolation assessed as reduction in TNFalpha production at 200 ug, ip starting from arthritis onset and continued uninterrupted until study end by cytokine multiplex assay; assay type: functional, organism-based; outline: as §2
[6] = system: Rattus norvegicus; assay: as §1, with “TNFalpha” for “GRO/KC”; assay type: functional, organism-based; outline: as §2

For `CC1=C(O)C(=O)C=C2C1=CC=C1[C@@]2(C)CC[C@@]2(C)[C@@H]3C[C@](C)(C(=O)O)CC[C@]3(C)CC[C@]12C` [CELASTROL], which Activity [1] is on record?
The Activity was “Active”.

What about the “inhibition (INH)” value [2] of the same molecule?
The value was 63%.

And the Activity [3]?
The Activity was “Dose-dependent effect”.

And the Activity [4]?
The Activity was “inactive”.

What about the Activity [5] of the same molecule?
Its Activity is “inactive”.

What about the Activity [6] of the same molecule?
The Activity was “inactive”.
